Legend:
Type in all cases: functional
[1] = system: Aspergillus niger; assay: Antifungal activity against Aspergillus niger using 1 x 10^5 spore/100 uL after 72 hrs by microdilution method
[2] = system: Aspergillus flavus; assay: Antifungal activity against Aspergillus flavus using 1 x 10^5 spore/100 uL assessed as 99.5% fungal killing of original inoculum after 72 hrs by microdilution method
[3] = system: Aspergillus fumigatus; assay: Antifungal activity against Aspergillus fumigatus using 1 x 10^5 spore/100 uL assessed as 99.5% fungal killing of original inoculum after 72 hrs by microdilution method
[4] = system: Bacillus thuringiensis; assay: Antibacterial activity against Bacillus thuringiensis using 1 x 10^4 CFU/ml inoculum after 24 hrs by microdilution method
[5] = system: Escherichia coli; assay: Antibacterial activity against Escherichia coli using 1 x 10^4 CFU/ml inoculum after 24 hrs by microdilution method
[6] = system: Staphylococcus aureus; assay: Antibacterial activity against Staphylococcus aureus using 1 x 10^4 CFU/ml inoculum after 24 hrs by microdilution method
[7] = system: Trichoderma viride; assay: Antifungal activity against Trichoderma viride using 1 x 10^5 spore/100 uL after 72 hrs by microdilution method
[8] = system: Aspergillus fumigatus; assay: Antifungal activity against Aspergillus fumigatus using 1 x 10^5 spore/100 uL after 72 hrs by microdilution method
[9] = system: Trichoderma viride; assay: Antifungal activity against Trichoderma viride using 1 x 10^5 spore/100 uL assessed as 99.5% fungal killing of original inoculum after 72 hrs by microdilution method
[10] = system: Aspergillus niger; assay: Antifungal activity against Aspergillus niger using 1 x 10^5 spore/100 uL assessed as 99.5% fungal killing of original inoculum after 72 hrs by microdilution method
[11] = Antifungal activity against Trichoderma reesei using 1 x 10^5 spore/100 uL assessed as 99.5% fungal killing of original inoculum after 72 hrs by microdilution method
[12] = system: Curvularia australiensis; assay: Antifungal activity against Drechslera australiensis using 1 x 10^5 spore/100 uL assessed as 99.5% fungal killing of original inoculum after 72 hrs by microdilution method
[13] = system: Bacillus cereus; assay: Antibacterial activity against Bacillus cereus using 1 x 10^4 CFU/ml inoculum after 24 hrs by microdilution method
[14] = Antifungal activity against Trichoderma reesei using 1 x 10^5 spore/100 uL after 72 hrs by microdilution method
In short: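 Spores washed from malt agar cultures with sterile 0.85% saline plus 0.1% Tween 80, adjusted to about 1.0×10^5 per 100 µl well. Compounds from a 1 mg/ml DMSO stock were serially diluted in malt broth with inoculum in 96-well plates and incubated 72 h at 28 °C. MIC is the lowest concentration with no visible growth under a binocular microscope. DMSO served as negative control.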

[15] = system: Aspergillus flavus; assay: Antifungal activity against Aspergillus flavus using 1 x 10^5 spore/100 uL after 72 hrs by microdilution method
[16] = system: Bacillus subtilis; assay: Antibacterial activity against Bacillus subtilis using 1 x 10^4 CFU/ml inoculum after 24 hrs by microdilution method
[17] = system: Curvularia australiensis; assay: Antifungal activity against Drechslera australiensis using 1 x 10^5 spore/100 uL after 72 hrs by microdilution method
[18] = system: Pseudomonas aeruginosa; assay: Antibacterial activity against Pseudomonas aeruginosa using 1 x 10^4 CFU/ml inoculum after 24 hrs by microdilution method

Structure (SMILES)	MIC [1]	MFC [2]	MFC [3]	MIC [4]	MIC [5]	MIC [6]	MIC [7]	MIC [8]	MFC [9]	MFC [10]	MFC [11]	MFC [12]	MIC [13]	MIC [14]	MIC [15]	MIC [16]	MIC [17]	MIC [18]
C/C(=N\NC(=O)C1=C(O)c2ccccc2S(=O)(=O)N1)c1ccccc1Cl	89.6 ×10⁻² umol	164.6 ×10⁻² umol	150.4 ×10⁻² umol	12.1 ×10⁻² umol	32.5 ×10⁻² umol	31.3 ×10⁻² umol	66.8 ×10⁻² umol	76.2 ×10⁻² umol	123.9 ×10⁻² umol	179.1 ×10⁻² umol	123 ×10⁻² µmol	125.1 ×10⁻² umol	11.5 ×10⁻² umol	61.4 ×10⁻² µmol	87.3 ×10⁻² umol	11.4 ×10⁻² umol	63.8 ×10⁻² umol	
C/C(=N\NC(=O)C1=C(O)c2ccccc2S(=O)(=O)N1C)c1ccc(Br)cc1	96 ×10⁻² umol	189.8 ×10⁻² umol	177 ×10⁻² umol				74.3 ×10⁻² umol	85.5 ×10⁻² umol	139.4 ×10⁻² umol	>200 ×10⁻² umol	142 ×10⁻² µmol	148.4 ×10⁻² umol		74.6 ×10⁻² µmol	93.4 ×10⁻² umol		77.3 ×10⁻² umol	
C/C(=N\NC(=O)C1=C(O)c2ccccc2S(=O)(=O)N1C)c1ccccc1Cl	88.6 ×10⁻² umol	170.2 ×10⁻² umol	144.6 ×10⁻² umol	12 ×10⁻² umol	31.7 ×10⁻² umol	30.7 ×10⁻² umol	66.5 ×10⁻² umol	76.1 ×10⁻² umol	133.1 ×10⁻² umol	167.9 ×10⁻² umol	119 ×10⁻² µmol	126.5 ×10⁻² umol	10.8 ×10⁻² umol	61.1 ×10⁻² µmol	87.1 ×10⁻² umol	11 ×10⁻² umol	63.6 ×10⁻² umol	32.6 ×10⁻² umol
NNC(=O)C1=C(O)c2ccccc2S(=O)(=O)N1	>100 ×10⁻² umol	>200 ×10⁻² umol	>200 ×10⁻² umol				>100 ×10⁻² umol	>100 ×10⁻² umol	>200 ×10⁻² umol	>200 ×10⁻² umol	> 200 ×10⁻² µmol	>200 ×10⁻² umol		> 100 ×10⁻² µmol	>100 ×10⁻² umol		>100 ×10⁻² umol	
C/C(=N\NC(=O)C1=C(O)c2ccccc2S(=O)(=O)N1)c1ccc(Cl)cc1	82.9 ×10⁻² umol	163 ×10⁻² umol	140.1 ×10⁻² umol	12.3 ×10⁻² umol	31.2 ×10⁻² umol	30.8 ×10⁻² umol	67.3 ×10⁻² umol	72.7 ×10⁻² umol	114.7 ×10⁻² umol	145.4 ×10⁻² umol	125 ×10⁻² µmol	130.5 ×10⁻² umol	11.7 ×10⁻² umol	62.5 ×10⁻² µmol	81.9 ×10⁻² umol	12.5 ×10⁻² umol	64.4 ×10⁻² umol	32.4 ×10⁻² umol
c1ccc(-c2ccc(C(c3ccccc3)n3ccnc3)cc2)cc1 (stereo unspecified) [BIFONAZOLE]	48 ×10⁻² umol	64 ×10⁻² umol	64 ×10⁻² umol				64 ×10⁻² umol	48 ×10⁻² umol	80 ×10⁻² umol	64 ×10⁻² umol	78 ×10⁻² µmol	75 ×10⁻² umol		60.2 ×10⁻² µmol	48 ×10⁻² umol		57.5 ×10⁻² umol	
C/C(=N\NC(=O)C1=C(O)c2ccccc2S(=O)(=O)N1)c1ccccc1Br	93.2 ×10⁻² umol	177.7 ×10⁻² umol	157.3 ×10⁻² umol				75.6 ×10⁻² umol	83.8 ×10⁻² umol	142.4 ×10⁻² umol	186.8 ×10⁻² umol	147 ×10⁻² µmol	158.4 ×10⁻² umol		74.8 ×10⁻² µmol	90 ×10⁻² umol		76.3 ×10⁻² umol	
C/C(=N\NC(=O)C1=C(O)c2ccccc2S(=O)(=O)N1C)c1ccc(Cl)c(Cl)c1	75 ×10⁻² umol	150 ×10⁻² umol	136.3 ×10⁻² umol				61.2 ×10⁻² umol	68.1 ×10⁻² umol	122.5 ×10⁻² umol	149.5 ×10⁻² umol	158 ×10⁻² µmol	122.6 ×10⁻² umol		59 ×10⁻² µmol	75 ×10⁻² umol		61.5 ×10⁻² umol	
C/C(=N\NC(=O)C1=C(O)c2ccccc2S(=O)(=O)N1C)c1ccc(Cl)cc1Cl	74.2 ×10⁻² umol	143.1 ×10⁻² umol	134.7 ×10⁻² umol				62.7 ×10⁻² umol	67.3 ×10⁻² umol	125 ×10⁻² umol	148.3 ×10⁻² umol	118 ×10⁻² µmol	122.7 ×10⁻² umol		59.1 ×10⁻² µmol	71.6 ×10⁻² umol		61.5 ×10⁻² umol	
C/C(=N\NC(=O)C1=C(O)c2ccccc2S(=O)(=O)N1)c1ccc(Br)cc1	96.4 ×10⁻² umol	173.2 ×10⁻² umol	191 ×10⁻² umol				74.4 ×10⁻² umol	85.7 ×10⁻² umol	188.2 ×10⁻² umol	188.5 ×10⁻² umol	130 ×10⁻² µmol	143.9 ×10⁻² umol		74.9 ×10⁻² µmol	93.7 ×10⁻² umol		77.5 ×10⁻² umol	
CN1C(C(=O)NN)=C(O)c2ccccc2S1(=O)=O	>100 ×10⁻² umol	>200 ×10⁻² umol	>200 ×10⁻² umol				>100 ×10⁻² umol	>100 ×10⁻² umol	>200 ×10⁻² umol	>200 ×10⁻² umol	> 200 ×10⁻² µmol	>200 ×10⁻² umol		> 100 ×10⁻² µmol	>100 ×10⁻² umol		>100 ×10⁻² umol	
CN[C@@H]1[C@H](O[C@H]2[C@H](O[C@H]3[C@H](O)[C@@H](O)[C@H](N=C(N)N)[C@@H](O)[C@@H]3N=C(N)N)O[C@@H](C)[C@]2(O)C=O)O[C@@H](CO)[C@H](O)[C@H]1O [STREPTOMYCIN]				4.4 ×10⁻² umol	16.5 ×10⁻² umol	16.5 ×10⁻² umol							4.3 ×10⁻² umol			4.2 ×10⁻² umol		16.5 ×10⁻² umol
C/C(=N\NC(=O)C1=C(O)c2ccccc2S(=O)(=O)N1C)c1ccccc1Br	93.1 ×10⁻² umol	168.5 ×10⁻² umol	163.6 ×10⁻² umol				75.4 ×10⁻² umol	83.6 ×10⁻² umol	149.9 ×10⁻² umol	186 ×10⁻² umol	151 ×10⁻² µmol	151.7 ×10⁻² umol		74.5 ×10⁻² µmol	89.4 ×10⁻² umol		76.2 ×10⁻² umol	
C/C(=N\NC(=O)C1=C(O)c2ccccc2S(=O)(=O)N1)c1ccc(Cl)c(Cl)c1	75.2 ×10⁻² umol	150.3 ×10⁻² umol	136.2 ×10⁻² umol				61.3 ×10⁻² umol	68.1 ×10⁻² umol	118.7 ×10⁻² umol	150.2 ×10⁻² umol	108 ×10⁻² µmol	123.4 ×10⁻² umol		59.2 ×10⁻² µmol	75.2 ×10⁻² umol		61.8 ×10⁻² umol	
C/C(=N\NC(=O)C1=C(O)c2ccccc2S(=O)(=O)N1)c1ccc(Cl)cc1Cl	74.6 ×10⁻² umol	143.5 ×10⁻² umol	142.5 ×10⁻² umol				62.9 ×10⁻² umol	67.4 ×10⁻² umol	125.7 ×10⁻² umol	149 ×10⁻² umol	119 ×10⁻² µmol	123.9 ×10⁻² umol		59.4 ×10⁻² µmol	71.8 ×10⁻² umol		62 ×10⁻² umol	

Source: ChEMBL document CHEMBL1781892, “Microwave assisted synthesis and structure-activity relationship of 4-hydroxy-N'-[1-phenylethylidene]-2H/2-methyl-1,2-benzothiazine-3-carbohydrazide 1,1-dioxides as anti-microbial agents” (2011)
